Here are results for 19 compounds from ChEMBL document CHEMBL3112550, “Specific features of HIV-1 integrase inhibition by bisphosphonate derivatives” (Eur J Med Chem, 2014).

Active and inactive are the calls of the source. No cut-off for these calls is given here.

Experiment [1] addresses Human immunodeficiency virus type 1 integrase (Human immunodeficiency virus 1) (UniProt Q7ZJM1). The experiment can be described thus: (§1) Inhibition of HIV-1 integrase expressed in Escherichia coli using [32P]-labeled U5B/U5A DNA as substrate assessed as inhibition of 3'-processing reaction after 2 hrs by PAGE analysis in presence of Mg2+. Put shortly: (§2)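 3'-Processing: 32P-labeled U5B/U5A (3 nM) with IN (100 nM) in buffer A (20 mM HEPES pH 7.2, 7.5 mM MgCl2 or MnCl2, 1 mM DTT), increasing inhibitor, 37°C, 2 h; stopped with EDTA solution, phenol–chloroform extracted, ethanol precipitated, resolved on denaturing 20% PAGE, phosphorimager-quantified.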

Experiment [2] shares this target. The experiment can be described thus: Inhibition of HIV-1 integrase expressed in Escherichia coli using [32P]-labeled U5B/U5A DNA as substrate assessed as inhibition of 3'-processing reaction up to 250 uM after 2 hrs by PAGE analysis in presence of Mg2+. The essentials: as §2
Experiment [3] concerns the target T1, Human immunodeficiency virus type 1 integrase (Human immunodeficiency virus 1, UniProt Q7ZJM1). Description: Displacement of [32P]-labeled U5B/U5A DNA from HIV-1 integrase expressed in Escherichia coli in presence of Mg2+. Put shortly: (§3)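 DRaCALA binding: 32P-labeled U5B/U5A (3 nM) with IN in buffer A (20 mM HEPES pH 7.2, 7.5 mM MgCl2 or MnCl2, 1 mM DTT), compound 0–500 μM, 25°C for 20 min; mixture spotted on nitrocellulose membrane, bound DNA quantified by phosphorimaging.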

Experiment [4] addresses T1, Human immunodeficiency virus type 1 integrase. Described as §1. The essentials:
as §2

Experiment [5] shares this target. Description: Inhibition of HIV-1 GST-tagged integrase-His6-tagged LEDGF complex expressed in Escherichia coli BL21(DE3) using [32P]-labeled U5B/U5A DNA as substrate assessed as inhibition of 3'-processing reaction after 2 hrs by PAGE analysis in presence of Mn2+. Put shortly:
(§4)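 IN/LEDGF complex (IN combined with 50 nM LEDGF) processing 32P-labeled U5B/U5A (3 nM) in buffer A (20 mM HEPES pH 7.2, 7.5 mM MgCl2 or MnCl2, 1 mM DTT) with increasing inhibitor, 37°C, 2 h; products separated by denaturing 20% PAGE and quantified by phosphorimaging.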

For experiment [6] the target is unchanged. The experiment can be described thus: Inhibition of HIV-1 integrase expressed in Escherichia coli using [32P]-labeled U5B-2/U5A DNA as substrate assessed as inhibition of strand transfer reaction after 2 hrs by PAGE analysis in presence of Mg2+. The essentials: (§5)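 Strand transfer: 32P-labeled U5B-2/U5A duplex (10 nM) with IN (100 nM) in buffer A (20 mM HEPES pH 7.2, 7.5 mM MgCl2 or MnCl2, 1 mM DTT), increasing inhibitor, 37°C, 2 h. EDTA-containing stop solution, phenol–chloroform extraction, ethanol precipitation, denaturing 20% PAGE, phosphorimager quantification of reaction efficiency.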

Experiment [7] shares this target. Description: Inhibition of HIV-1 integrase expressed in Escherichia coli using [32P]-labeled U5B-2/U5A DNA as substrate assessed as inhibition of strand transfer reaction after 2 hrs by PAGE analysis in presence of Mn2+. The essentials: as §5
For experiment [8] the target is unchanged. The experiment can be described thus: Displacement of [32P]-labeled U5B/U5A DNA from HIV-1 integrase expressed in Escherichia coli in presence of Mn2+. The essentials:
as §3

Experiment [9] shares this target. Description: Inhibition of HIV-1 GST-tagged integrase-His6-tagged LEDGF complex expressed in Escherichia coli BL21(DE3) using [32P]-labeled U5B/U5A DNA as substrate assessed as inhibition of 3'-processing reaction after 2 hrs by PAGE analysis in presence of Mg2+. The essentials:
as §4

Experiment [10] shares this target. The experiment can be described thus: Inhibition of HIV-1 integrase expressed in Escherichia coli using [32P]-labeled U5B/U5A DNA as substrate assessed as inhibition of 3'-processing reaction after 2 hrs by PAGE analysis in presence of Mn2+. The essentials:
as §2

Experiment [11] addresses Human immunodeficiency virus type 1 integrase (Human immunodeficiency virus 1) (UniProt Q7ZJM1). Description: Inhibition of HIV-1 integrase expressed in Escherichia coli using [32P]-labeled U5B/U5A DNA as substrate assessed as inhibition of 3'-processing reaction up to 500 uM after 2 hrs by PAGE analysis in presence of Mg2+. The essentials: (§6)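 3'-processing: 32P-labelled U5B/U5A duplex mimicking the HIV-1 U5 LTR end (3 nM) incubated with integrase (100 nM) in 20 mM HEPES pH 7.2, 7.5 mM MgCl2, 1 mM DTT, with increasing inhibitor concentrations, 37°C, 2 h. Stopped with EDTA, phenol-chloroform extracted, ethanol precipitated. Products resolved on denaturing 20% PAGE, phosphorimaged, reaction efficiency quantified.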

Experiment [12] has as its target Human immunodeficiency virus type 1 integrase (Human immunodeficiency virus 1, UniProt Q7ZJM1, N155H). Description: Inhibition of HIV-1 integrase N155H mutant expressed in Escherichia coli using [32P]-labeled U5B/U5A DNA as substrate assessed as inhibition of 3'-processing reaction after 2 hrs by PAGE analysis in presence of Mg2+. Put shortly: as §6
Experiment [13] concerns the target T1, Human immunodeficiency virus type 1 integrase. The experiment can be described thus: Competitive inhibition of HIV-1 integrase expressed in Escherichia coli using [32P]-labeled U5B/U5A DNA as substrate after 1 hr by double-reciprocal plot analysis in presence of Mg2+. Put shortly:
(§7)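 Kinetics: IN (100 nM) incubated with 32P-labeled U5B/U5A (2.5–12.5 nM) plus inhibitor (0–39 μM or 0–15 μM, depending on compound) in buffer A (20 mM HEPES pH 7.2, 7.5 mM MgCl2 or MnCl2, 1 mM DTT), 1 h, 37°C. Initial 3'-processing rate vs substrate concentration at varied inhibitor levels plotted double-reciprocally; Km and KI calculated from the fitted inhibition model.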

Experiment [14] concerns the target Human immunodeficiency virus type 1 integrase (Human immunodeficiency virus 1, UniProt Q7ZJM1, E92Q). The experiment can be described thus: Inhibition of HIV-1 integrase E92Q mutant expressed in Escherichia coli using [32P]-labeled U5B/U5A DNA as substrate assessed as inhibition of 3'-processing reaction after 2 hrs by PAGE analysis in presence of Mg2+. The essentials:
as §6

The target of experiment [15] is Human immunodeficiency virus type 1 integrase (Human immunodeficiency virus 1, UniProt Q7ZJM1, E138K). Description: Inhibition of HIV-1 integrase E138K mutant expressed in Escherichia coli using [32P]-labeled U5B/U5A DNA as substrate assessed as inhibition of 3'-processing reaction after 2 hrs by PAGE analysis in presence of Mg2+. The essentials: as §6
Sequence of Human immunodeficiency virus type 1 integrase (Human immunodeficiency virus 1, UniProt Q7ZJM1, E138K) (Q7ZJM1 entry or part of it E138K): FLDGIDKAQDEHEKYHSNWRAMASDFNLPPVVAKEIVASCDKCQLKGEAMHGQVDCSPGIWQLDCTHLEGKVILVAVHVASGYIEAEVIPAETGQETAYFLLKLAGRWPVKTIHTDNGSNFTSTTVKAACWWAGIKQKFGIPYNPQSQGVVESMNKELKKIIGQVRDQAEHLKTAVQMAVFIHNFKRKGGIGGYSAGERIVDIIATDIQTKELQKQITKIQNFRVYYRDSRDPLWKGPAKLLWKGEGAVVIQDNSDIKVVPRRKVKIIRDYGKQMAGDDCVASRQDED
Experiment [16] addresses Human immunodeficiency virus type 1 integrase (Human immunodeficiency virus 1, UniProt Q7ZJM1, G140S). The experiment can be described thus: Inhibition of HIV-1 integrase G140S mutant expressed in Escherichia coli using [32P]-labeled U5B/U5A DNA as substrate assessed as inhibition of 3'-processing reaction after 2 hrs by PAGE analysis in presence of Mg2+. Put shortly:
as §6

Experiment [17] concerns the target T1, Human immunodeficiency virus type 1 integrase. The experiment can be described thus: Non-competitive inhibition of HIV-1 integrase expressed in Escherichia coli using [32P]-labeled U5B/U5A DNA as substrate after 1 hr by double-reciprocal plot analysis in presence of Mn2+. Put shortly: as §7
The target is the same in experiment [18]. The experiment can be described thus: Non-competitive inhibition of HIV-1 integrase expressed in Escherichia coli using [32P]-labeled U5B/U5A DNA as substrate after 1 hr by double-reciprocal plot analysis in presence of Mg2+. The essentials:
as §7

The target in experiment [19] is Human immunodeficiency virus type 1 integrase (Human immunodeficiency virus 1) (UniProt Q7ZJM1). Description: Ratio of IC50 for HIV-1 integrase-mediated 3'-processing reaction in presence of Mg2+ to IC50 for HIV-1 integrase-mediated strand transfer reaction in presence of Mg2+.
Sequence of Human immunodeficiency virus type 1 integrase (Human immunodeficiency virus 1) (Q7ZJM1 as listed by the source): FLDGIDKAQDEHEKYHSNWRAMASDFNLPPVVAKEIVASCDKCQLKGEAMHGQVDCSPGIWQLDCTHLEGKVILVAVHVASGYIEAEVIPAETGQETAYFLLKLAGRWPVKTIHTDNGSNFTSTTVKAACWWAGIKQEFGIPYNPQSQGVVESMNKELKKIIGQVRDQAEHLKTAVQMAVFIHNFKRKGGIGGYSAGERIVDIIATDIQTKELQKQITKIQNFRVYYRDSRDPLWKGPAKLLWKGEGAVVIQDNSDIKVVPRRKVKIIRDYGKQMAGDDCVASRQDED

For orientation: IC50 means the point on the concentration scale where inhibition reaches its midpoint. Usually Ki stands for the equilibrium dissociation constant of an inhibitor or competing ligand from its target.

T1 sequence (Q7ZJM1 whole entry): as the sequence (Q7ZJM1 as listed by the source) above
Sequence of Human immunodeficiency virus type 1 integrase (Human immunodeficiency virus 1, UniProt Q7ZJM1, N155H) (Q7ZJM1 entry or part of it N155H): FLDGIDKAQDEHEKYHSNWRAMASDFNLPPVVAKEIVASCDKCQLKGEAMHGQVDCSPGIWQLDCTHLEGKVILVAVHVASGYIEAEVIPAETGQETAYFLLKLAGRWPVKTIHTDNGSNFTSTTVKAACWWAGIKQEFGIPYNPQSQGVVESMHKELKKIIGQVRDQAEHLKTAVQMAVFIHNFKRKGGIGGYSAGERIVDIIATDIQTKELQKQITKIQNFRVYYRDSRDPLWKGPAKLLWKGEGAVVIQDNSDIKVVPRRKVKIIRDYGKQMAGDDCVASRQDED
Sequence of Human immunodeficiency virus type 1 integrase (Human immunodeficiency virus 1, UniProt Q7ZJM1, G140S) (Q7ZJM1 entry or part of it G140S): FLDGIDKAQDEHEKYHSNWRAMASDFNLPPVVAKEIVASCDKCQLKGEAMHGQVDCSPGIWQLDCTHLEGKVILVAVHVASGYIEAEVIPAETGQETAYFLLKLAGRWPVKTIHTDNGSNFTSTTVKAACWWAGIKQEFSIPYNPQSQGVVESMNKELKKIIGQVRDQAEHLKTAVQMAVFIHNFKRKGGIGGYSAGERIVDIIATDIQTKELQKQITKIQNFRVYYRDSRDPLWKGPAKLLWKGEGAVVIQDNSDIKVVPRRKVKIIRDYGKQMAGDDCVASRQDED
Sequence of Human immunodeficiency virus type 1 integrase (Human immunodeficiency virus 1, UniProt Q7ZJM1, E92Q) (Q7ZJM1 entry or part of it E92Q): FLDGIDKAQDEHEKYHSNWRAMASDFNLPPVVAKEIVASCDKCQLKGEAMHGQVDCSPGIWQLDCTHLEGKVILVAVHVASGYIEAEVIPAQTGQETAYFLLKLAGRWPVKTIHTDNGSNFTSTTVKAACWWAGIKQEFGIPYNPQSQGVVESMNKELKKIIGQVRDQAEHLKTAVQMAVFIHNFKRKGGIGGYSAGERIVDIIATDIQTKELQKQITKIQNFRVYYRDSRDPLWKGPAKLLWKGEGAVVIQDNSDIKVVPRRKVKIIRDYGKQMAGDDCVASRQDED

Take `O=P(O)(O)C(CNc1ccc(I)cc1)P(=O)(O)O`: in [1], the inhibition entry was “inactive”.
Regarding `NC(Cc1ccccc1)(P(=O)(O)O)P(=O)(O)O`, the inhibition entry in experiment [2] was “inactive”.
As for `O=P(O)(O)C(O)(Cc1ccc(Cl)cc1)P(=O)(O)O`, the IC50 is 70 µM in experiment [3]; 20 µM in [4]; 8 µM in [5]; 42 µM in [6]; 6 µM in experiment [7]; more than 500 µM in experiment [8]. For the same compound, the IC50 in experiment [9] is more than 250 µM; in experiment [10], 5 µM.
In the case of `O=P(O)(O)Cc1ccc(Cl)c(Cl)c1`, the inhibition entry in [11] is “inactive”.
As for `O=P(O)(O)C(O)(Cc1ccc(Cl)c(Cl)c1)P(=O)(O)O`, the IC50 came out at 35 µM in [12]; 35 µM in [14]; 150 µM in [3]; 35 µM in experiment [4]; 4.5 µM in [5]; 35 µM in experiment [15]. The IC50 in experiment [6] was 45 µM; in experiment [16] it was 35 µM; in experiment [7], 4 µM; in [8] it was more than 500 µM; in experiment [9], more than 250 µM; in experiment [10], 5 µM. Moreover, the Ki in experiment [13] turned out to be 38 µM; in [17], 4.4 µM.
Turning to `O=P(O)(O)C(Cc1ccc(Cl)c(Cl)c1)P(=O)(O)O`, the IC50 is 130 µM in experiment [3]; 30 µM in experiment [4]; 6 µM in experiment [5]; 30 µM in experiment [6]; 5 µM in [7]; more than 500 µM in experiment [8]. Moreover, the IC50 in experiment [9] is more than 250 µM; in experiment [10], 5 µM.
Consider `O=P(O)(O)C(O)(C[n+]1ccccc1)P(=O)(O)O`, for which the inhibition result in experiment [2] is “inactive”.
Consider `O=P(O)(O)C(O)(C[n+]1ccc(-c2ccccc2)cc1)P(=O)(O)O`, for which the inhibition result in experiment [2] is “inactive”.
Turning to `NC(C[n+]1ccccc1)(P(=O)(O)O)P(=O)(O)O`, the inhibition result in experiment [2] is “inactive”.
Consider `O=P(O)(O)C(O)(CCc1ccccc1)P(=O)(O)O`, for which the inhibition result in [2] is “inactive”.
Turning to `O=P(O)(O)C(CNc1ccccc1)P(=O)(O)O`, the inhibition entry in experiment [1] was “inactive”.
In the case of `NC(Cc1ccc(Cl)c(Cl)c1)(P(=O)(O)O)P(=O)(O)O`, the 50% inhibitory concentration (IC50) in experiment [12] is 7 µM; in [14], 7 µM; in [3], more than 256 µM; in [4], 7 µM; in experiment [5] it was 2 µM; in experiment [15], 7 µM. Besides, the IC50 in experiment [6] is 3 µM; in experiment [16], 7 µM; in [7], 2 µM; in experiment [8] it was more than 500 µM; in [9], 7 µM; in experiment [10] it was 2 µM. The figures for the Ki in experiment [18] and in [17] were 2 µM and 1 µM, respectively. Moreover, the Ratio IC50 in experiment [19] was determined as 2.
Regarding `O=C(O)Cc1ccc(Cl)c(Cl)c1`, in experiment [11], the inhibition result is “inactive”.
Regarding `O=P(O)(O)C(O)(CCCCc1ccccc1)P(=O)(O)O`, the inhibition entry in experiment [2] is “inactive”.
Take `O=P(O)(O)C(CNCCc1ccccc1)P(=O)(O)O`: in experiment [1], the inhibition result was “inactive”.
Consider `O=P(O)(O)C(O)(C[n+]1cccc(O)c1)P(=O)(O)O`, for which, in experiment [2], the inhibition result was “inactive”.
Same read-out and setting: the result for `O=P(O)(O)C(O)(Cc1ccccc1)P(=O)(O)O` reads “inactive”.
`CCc1cccc[n+]1CC(O)(P(=O)(O)O)P(=O)(O)O`: the inhibition result in experiment [2] was “inactive”.
As to `O=P(O)(O)C(Cc1ccc(Cl)c(Cl)c1)(Cc1ccc(Cl)c(Cl)c1)P(=O)(O)O`, the IC50 in experiment [3] was 100 µM; in experiment [4], 20 µM; in [6] it was 16 µM; in [7], 0.8 µM; in experiment [8], more than 500 µM; in experiment [10], 0.8 µM.
